Assay [1] deals with T1, Sphingomyelin phosphodiesterase (Homo sapiens, UniProt P17405).
T1 sequence (P17405 whole entry): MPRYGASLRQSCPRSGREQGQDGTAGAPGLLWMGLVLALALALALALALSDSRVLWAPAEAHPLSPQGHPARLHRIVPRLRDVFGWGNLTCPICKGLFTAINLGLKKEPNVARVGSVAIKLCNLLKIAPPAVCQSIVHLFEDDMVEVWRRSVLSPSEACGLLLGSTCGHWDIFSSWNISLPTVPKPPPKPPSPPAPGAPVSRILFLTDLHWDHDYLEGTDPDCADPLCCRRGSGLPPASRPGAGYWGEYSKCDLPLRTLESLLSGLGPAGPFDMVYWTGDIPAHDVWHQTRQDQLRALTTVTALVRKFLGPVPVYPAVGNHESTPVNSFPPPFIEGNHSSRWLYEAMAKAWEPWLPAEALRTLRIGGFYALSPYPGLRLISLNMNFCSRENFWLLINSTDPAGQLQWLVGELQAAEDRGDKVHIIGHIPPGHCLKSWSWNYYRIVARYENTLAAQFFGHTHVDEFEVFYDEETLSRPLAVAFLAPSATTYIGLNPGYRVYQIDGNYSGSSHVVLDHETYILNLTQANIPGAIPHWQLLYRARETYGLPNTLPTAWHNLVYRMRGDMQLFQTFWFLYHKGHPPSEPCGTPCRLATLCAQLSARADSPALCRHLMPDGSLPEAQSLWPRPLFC
In words: Inhibition of acid sphingomyelinase in human HuH7 cell lysate using NBD-sphingomyelin as substrate after 30 mins by TLC based fluorescence assay.

Assay [2] addresses T2, Sphingomyelin phosphodiesterase (Homo sapiens) (UniProt P17405).
T2 sequence (whole entry): T1 sequence (P17405 whole entry)
The experiment in a line: Competitive inhibition of acid sphingomyelinase in human HuH7 cell lysate using varying levels of NBD-sphingomyelin as substrate at 0.5 to 5 uM after 30 mins by Lineweaver-Burk analysis. To be noted: in the assay text read “after 10 mins” for “after 30 mins”. The essentials:
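Kinetics using the lysate ASM protocol, NBD-SM at 1.35, 1.89, 2.70, 4.54 and 13.5 µM per inhibitor level (0.5, 1.0, 5 µM); reaction stopped after 10 min; NBD-ceramide quantified by HPLC against a standard curve; Lineweaver-Burk plots by linear regression; triplicate.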

Assay [3] addresses T3, Sphingomyelin phosphodiesterase (Mus musculus) (UniProt Q04519).
T3 sequence (whole entry): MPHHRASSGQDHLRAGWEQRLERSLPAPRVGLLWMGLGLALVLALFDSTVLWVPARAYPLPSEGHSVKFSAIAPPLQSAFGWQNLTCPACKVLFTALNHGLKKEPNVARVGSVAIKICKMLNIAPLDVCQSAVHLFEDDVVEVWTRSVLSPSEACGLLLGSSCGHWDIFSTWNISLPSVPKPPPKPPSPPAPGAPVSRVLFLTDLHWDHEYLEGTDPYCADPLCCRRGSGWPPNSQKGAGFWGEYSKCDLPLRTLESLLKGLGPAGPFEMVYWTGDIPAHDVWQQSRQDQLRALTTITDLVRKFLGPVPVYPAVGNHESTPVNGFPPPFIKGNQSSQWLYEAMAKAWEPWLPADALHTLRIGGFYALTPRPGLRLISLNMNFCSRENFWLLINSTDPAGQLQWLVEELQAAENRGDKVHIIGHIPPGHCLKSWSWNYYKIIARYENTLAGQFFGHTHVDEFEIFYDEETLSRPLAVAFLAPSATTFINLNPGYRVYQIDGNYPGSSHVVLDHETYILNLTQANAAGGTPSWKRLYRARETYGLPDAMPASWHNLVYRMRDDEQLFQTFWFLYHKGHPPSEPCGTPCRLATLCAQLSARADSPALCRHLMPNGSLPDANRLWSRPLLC
In words: Inhibition of acid sphingomyelinase in mouse NIH/3T3 cells assessed as ceramide levels at 10 uM after 20 hrs by LC-MS/MS analysis relative to control. The assay is classed as cell-based. The essentials:
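NIH3T3 cells in DMEM with 10% FBS, 37 °C, 5% CO₂; at 90% confluence given fresh medium plus inhibitor (5, 10, 20 µM) for 20 h; total ceramides and sphingomyelin quantified by LC-MS-MS versus untreated control; mean ± SD of three independent experiments, Student's t-test.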

Assay [4] deals with NIH3T3. The experiment in a line: Cytoprotective activity against UV-induced apoptosis in mouse NIH/3T3 cells assessed as necrotic cells at 10 uM preincubated for 20 hrs followed by UV irradiation for 5 mins and measured after 24 hrs by flow cytometric analysis (reference value: 1.5%). The assay is classed as functional.
Assay [5] relates to NIH3T3. In words: Cytoprotective activity against UV-induced apoptosis in mouse NIH/3T3 cells assessed as viable cells at 20 uM preincubated for 20 hrs followed by UV irradiation for 5 mins and measured after 24 hrs by flow cytometric analysis (reference value: 12.6%). The assay is classed as functional. The settings on record: NIH3T3, light or radiation study, read-out: Activity.

The test system of assay [6] is NIH3T3. In words: Cytoprotective activity against UV-induced apoptosis in mouse NIH/3T3 cells assessed as late apoptotic cells at 20 uM preincubated for 20 hrs followed by UV irradiation for 5 mins and measured after 24 hrs by flow cytometric analysis (reference value: 6.4%). It is filed as functional.
Assay [7] concerns NIH3T3. The experiment in a line: Cytoprotective activity against UV-induced apoptosis in mouse NIH/3T3 cells assessed as late apoptotic cells at 40 uM preincubated for 20 hrs followed by UV irradiation for 5 mins and measured after 24 hrs by flow cytometric analysis (reference value: 6.4%). The assay is classed as functional.
Assay [8] relates to NIH3T3. In words: Cytoprotective activity against UV-induced apoptosis in mouse NIH/3T3 cells assessed as late apoptotic cells at 60 uM preincubated for 20 hrs followed by UV irradiation for 5 mins and measured after 24 hrs by flow cytometric analysis (reference value: 6.4%). The assay is classed as functional.
In assay [9] the test system is NIH3T3. The experiment in a line: Cytoprotective activity against UV-induced apoptosis in mouse NIH/3T3 cells assessed as necrotic cells preincubated for 20 hrs followed by UV irradiation for 5 mins and measured after 24 hrs by flow cytometric analysis. The assay is classed as functional, cell-based. The gist of the method: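 NIH3T3 cells grown in DMEM plus 10% FBS at 37 °C and 5% CO₂, seeded in 6-well plates and left overnight. Inhibitor (0–60 µM, DMSO solvent) added for 20 h. Medium replaced, then UV at peak 315 nm, 0.29 mW/cm² for 5 min. Cells kept with inhibitor 24 h more before flow cytometry by quadrant regions. Untreated, unirradiated cells served as control. Three independent experiments.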

For assay [10], the target named is T3, Sphingomyelin phosphodiesterase (Mus musculus). In words: Inhibition of UV-induced ceramide production in mouse NIH/3T3 cells by LC-MS/MS analysis. The assay is classed as cell-based. The gist of the method:
(§1)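 Ceramide in the UV-apoptosis setup: NIH3T3 cells pretreated with inhibitor 20 h, UV 315 nm 0.29 mW/cm² 5 min, further 24 h with inhibitor; ceramide quantified (pmol/mg) by LC-MS-MS; amitriptyline as positive control; mean ± SD of three independent experiments.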

In assay [11] the test system is NIH3T3. The experiment in a line: Inhibition of LPS-induced IL-8 production in mouse NIH/3T3 cells preincubated for 20 hrs followed by LPS-stimulation and measured after 6 hrs by ELISA. It is filed as functional, cell-based. The essentials: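 NIH3T3 cells (DMEM, 10% FBS) seeded at 2*10⁵ per well overnight, inhibitor 20 h, then LPS to 50 ng/mL for a further 6 h; IL-6 or IL-8 measured by ELISA; compared with LPS-only and control groups.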

For assay [12], the target named is T3, Sphingomyelin phosphodiesterase (Mus musculus). The experiment in a line: Inhibition of UV-induced ceramide production in mouse NIH/3T3 cells assessed as ceramide level at 50 uM by LC-MS/MS analysis (reference value: 107.686 pmol/mg). The assay is classed as cell-based. The gist of the method: as §1

Activity calls are given as the source filed them. No cut-off for these calls is given here.

Turning to `CCCCCCCCCCOc1cc(C(=O)NO)ccc1OC`, in [1], the IC50 came out at 480 nM. For the same compound, the inhibition entry in assay [2] is “Active”. For the same compound, the figures for the inhibition (in [3]; in [10]; with NIH3T3 [11]) were 37%, “Dose-dependent effect” and “Dose-dependent effect”, respectively. Besides, the Activity was 0% with NIH3T3 [4]; 8.4% in the assay with NIH3T3 [6]; 7.9% with NIH3T3 [7]; 7.5% in the assay with NIH3T3 [8]; “Dose-dependent effect” with NIH3T3 [9]; 106 pmol/mg in assay [12]. Also, the viability at 20 µM in the assay with NIH3T3 [5] stood at 54.7%.

Source of the values: ChEMBL document CHEMBL4152204, “Discovery of N-hydroxy-3-alkoxybenzamides as direct acid sphingomyelinase inhibitors using a ligand-based pharmacophore model” (Eur J Med Chem, 2018).
